# Calls of active or inactive are those of the source. The calls are words filed in the database; no cut-off is given here.
# Columns and labels:
# [1] = biological target: T1, 5-hydroxytryptamine receptor 1A (Rattus norvegicus, UniProt P19327); assay: In vitro displacement of radioactively labeled ligand [3H]8-OH-DPAT from 5-hydroxytryptamine 1A receptor site in CHO cells; assay type: cell-based
# T1 sequence (P19327 whole entry): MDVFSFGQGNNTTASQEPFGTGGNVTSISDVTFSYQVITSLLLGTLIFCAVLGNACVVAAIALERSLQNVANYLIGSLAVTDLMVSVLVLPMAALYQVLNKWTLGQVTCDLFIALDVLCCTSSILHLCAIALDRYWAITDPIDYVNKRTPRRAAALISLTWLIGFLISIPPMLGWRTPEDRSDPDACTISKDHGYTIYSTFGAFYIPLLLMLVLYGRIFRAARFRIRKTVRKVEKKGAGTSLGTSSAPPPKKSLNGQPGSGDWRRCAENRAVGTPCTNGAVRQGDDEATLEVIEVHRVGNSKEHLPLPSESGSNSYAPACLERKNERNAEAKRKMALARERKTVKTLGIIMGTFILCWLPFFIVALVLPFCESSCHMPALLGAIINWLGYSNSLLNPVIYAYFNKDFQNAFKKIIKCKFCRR
# D(2) dopamine receptor = D(2) dopamine receptor (Rattus norvegicus, UniProt P61169); assay: Displacement of [3H]U-86170 from Dopamine receptor D2
# Chain of D(2) dopamine receptor (P61169 whole entry): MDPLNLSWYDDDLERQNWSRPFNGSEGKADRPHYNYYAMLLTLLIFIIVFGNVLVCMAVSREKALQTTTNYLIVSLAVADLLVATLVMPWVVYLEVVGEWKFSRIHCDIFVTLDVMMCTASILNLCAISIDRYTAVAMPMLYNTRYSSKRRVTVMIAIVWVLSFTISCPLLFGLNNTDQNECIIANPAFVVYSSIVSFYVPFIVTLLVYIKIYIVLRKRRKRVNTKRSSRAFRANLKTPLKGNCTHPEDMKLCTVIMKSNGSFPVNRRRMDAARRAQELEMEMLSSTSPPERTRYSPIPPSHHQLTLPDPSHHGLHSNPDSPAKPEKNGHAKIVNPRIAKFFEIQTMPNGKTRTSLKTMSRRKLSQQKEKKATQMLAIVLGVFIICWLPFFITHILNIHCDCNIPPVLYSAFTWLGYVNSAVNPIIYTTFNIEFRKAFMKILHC
# How it was run: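 Competition binding at cloned D2 receptors expressed in CHO-K1 cells, using the agonist [3H]U86170 (62 Ci/mmol, 2 nM) against 11 dilutions of test compound. IC50 was fitted to a one-site model by nonlinear least squares. Ki was obtained with the Cheng–Prusoff equation.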
# Rattus norvegicus [2] = organism: Rattus norvegicus; assay: (§1) In vitro metabolic stability of the test compound was evaluated after incubation in the presence of freshly isolated rat hepatocytes; assay type: functional, Hepatocyte; parameters: reference not given here
# How it was run: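 Rat hepatocytes were isolated by modified collagenase perfusion and incubated as suspensions (5 million cells/mL) with each compound at three concentrations. Parent loss was followed by HPLC. Initial rates gave apparent Vmax and Km by direct linear plot, with CLint = Vmax/Km. Stability is expressed relative to a reference compound incubated at the same time.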
# Rattus norvegicus [3] = assay: postsynaptic effects was assessed by the increase in the locomotor activity (reversal of reserpine induced hypokinesia) during a 30 min period after subcutaneous administration using photocell motility meters at the dose of 50(micro M/kg); assay type: ADME, organism-based; details: in vivo, sc, 0.5 h
# How it was run: (§2)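 Reserpine 5 mg/kg sc was given 18 h before testing to male Sprague–Dawley rats. Test drug was given sc in the neck, and rats were placed singly in photocell motility meters. Accumulated counts were recorded over 30 min (mean, n = 4), with gross behaviour observed throughout. Student's t test was applied.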
# Rattus norvegicus [4] = assay: (§3) 5-HTP accumulation in limbic system was determined in vivo; assay type: functional
# How it was run: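 Male Sprague–Dawley rats (200–300 g) pretreated with reserpine 5 mg/kg sc 18 h beforehand; test drug given sc in neck, 5 mL/kg, neutral pH. 5-HTP in limbic system measured by HPLC with electrochemical detection.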
# Rattus norvegicus [5] = assay: In vivo effects on DA (dopamine) synthesis in corps striatum was reported after subcutaneous administration to reserpinized rats; inactive at a dose of 50; assay type: functional, organism-based
# How it was run: (§4)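 Male Sprague–Dawley rats (200–300 g) given reserpine 5 mg/kg sc 18 h before; compounds sc in neck region, 5 mL/kg. DOPA accumulation in striatum or cortex measured by HPLC with electrochemical detection.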
# Rattus norvegicus [6] = assay: in vivo effects on DA (dopamine) synthesis in cortex was reported after subcutaneous administration to reserpinized rats; inactive at a dose of 50; assay type: functional, organism-based; how it was run: as §4
# Rattus norvegicus [7] = assay: postsynaptic effects was assessed by the increase in the locomotor activity (reversal of reserpine induced hypokinesia) during a 30 min period after subcutaneous administration using photocell motility meters at dose of 12.5 (uM /kg); assay type: functional
# How it was run: (§5)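 Male Sprague–Dawley rats got reserpine 5 mg/kg sc in the neck 18 h before testing. Compound was given sc in the neck (5 mL/kg), and rats were placed singly in photocell motility meters. Accumulated counts were recorded over 30 min, mean ± SEM, n = 4, with Student's t test against reserpinized controls. Testing ran 9 a.m.–1 p.m.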
# Rattus norvegicus [8] = assay: In vivo effects on DA (dopamine) synthesis in corps striatum was reported after subcutaneous administration to reserpinized rats; inactive at a dose of 100; assay type: functional, organism-based
# Rattus norvegicus [9] = assay: as §3; assay type: functional; remark: listed apart in the source
# How it was run: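 Male Sprague–Dawley rats (200–300 g), pretreated with reserpine 5 mg/kg sc 18 h before. Test drug given sc. 5-HTP measured in limbic brain tissue by HPLC with electrochemical detection. Dose–response curves were built from four to six dose levels (n = 4) for each substance and brain area. ED50 reported in μmol/kg sc.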
# Rattus norvegicus [10] = assay: in vivo effects on DA (dopamine) synthesis in cortex was reported after subcutaneous administration to reserpinized rats; inactive at a dose of 100; assay type: functional, organism-based
# Rattus norvegicus [11] = assay: postsynaptic effects was assessed by the increase in the locomotor activity (reversal of reserpine induced hypokinesia) during a 30 min period after subcutaneous administration using photocell motility meters at the dose of 12.5(mic roM/kg); assay type: ADME, organism-based; details: in vivo, sc, 0.5 h; how it was run: as §2
# Rattus norvegicus [12] = organism: Rattus norvegicus; assay: as §1; assay type: ADME, Hepatocyte
# How it was run: (§6)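 Rat hepatocytes were prepared by a modified collagenase perfusion method. Each compound was incubated at three concentrations in suspension at 5 million cells/mL. Initial rates were analysed by direct linear plot to give apparent Vmax and Km, and CLint = Vmax/Km. Rates were measured by HPLC and expressed relative to a reference compound incubated at the same time.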
# Rattus norvegicus [13] = assay: uM/kg); assay type: ADME, organism-based; details: in vivo; how it was run: as §5
# Rattus norvegicus [14] = assay: in vivo effects on DA (dopamine) synthesis in cortex was reported after subcutaneous administration to reserpinized rats; inactive at a dose of 12.5; assay type: functional, organism-based; how it was run: as §4
# Rattus norvegicus [15] = assay: In vivo effects on DA (dopamine) synthesis in corps striatum was reported after subcutaneous administration to reserpinized rats; inactive at a dose of 12.5; assay type: functional, organism-based; how it was run: as §4
# Rattus norvegicus [16] = assay: In vivo effects on DA (dopamine) synthesis in corps striatum was reported after subcutaneous administration to reserpinized rats; inactive at a dose of 3.1; assay type: functional, organism-based
# Rattus norvegicus [17] = assay: in vivo effects on DA (dopamine) synthesis in cortex was reported after subcutaneous administration to reserpinized rats; inactive at a dose of 3.1; assay type: functional, organism-based
# Rattus norvegicus [18] = assay: postsynaptic effect was assessed by the increase in the locomotor activity (reversal of reserpine induced hypokinesia) during a 30 min period after subcutaneous administration using photocell motility meters at the dose of 3.1 uM/kg; assay type: ADME, organism-based; details: in vivo, sc, 0.5 h; how it was run: as §2
# Rattus norvegicus [19] = organism: Rattus norvegicus; assay: In vitro metabolic stability of the test compound was evaluated after incubation in the presence of freshly isolated rat hepatocytes; Metabolic stability NT = not tested; assay type: functional, Hepatocyte; how it was run: as §6
SMILES,Ki [1],Ki (D(2) dopamine receptor),Metabolic stability (Rattus norvegicus [2]),also measured
COCCN1CC[C@H]2c3c(cccc3C(N)=O)CC[C@H]21,129 nM,> 1000 nM,0.58,
CN1CC[C@H]2c3c(cccc3C(N)=O)CC[C@H]21,,> 1000 nM,4.9,Locomotor activity (Rattus norvegicus [3]): 23; ED50 (Rattus norvegicus [4]): 17.6 µmol/kg; ED50 (Rattus norvegicus [5]): inactive; ED50 (Rattus norvegicus [6]): inactive
CCCCN1CC[C@H]2c3c(Br)cccc3CC[C@H]21,45 nM,75 nM,,
C=CCNC(=O)c1cccc2c1[C@@H]1CCN(CCC)[C@@H]1CC2,2.2 nM,> 1000 nM,0.4,Locomotor activity (Rattus norvegicus [3]): 82; ED50 (Rattus norvegicus [4]): 0.8 µmol/kg; ED50 (Rattus norvegicus [5]): inactive; ED50 (Rattus norvegicus [6]): inactive
COCCN1CC[C@H]2c3c(Br)cccc3CC[C@H]21,97 nM,252 nM,,
C=CCCN1CC[C@H]2c3c(Br)cccc3CC[C@H]21,34 nM,55 nM,,
C=CCCN1CC[C@H]2c3c(cccc3C(N)=O)CC[C@H]21,82 nM,> 1000 nM,0.33,
CCCN(CCC)C(=O)c1cccc2c1[C@@H]1CCN(CCC)[C@@H]1CC2,434 nM,> 1000 nM,,
CCCN1CC[C@H]2c3c(cccc3C(N)=O)CC[C@H]21,1.9 nM,> 1630 nM,1,ED50 (Rattus norvegicus [4]): 0.28 µmol/kg; Locomotor activity (Rattus norvegicus [7]): 249; ED50 (Rattus norvegicus [5]): inactive; ED50 (Rattus norvegicus [6]): inactive
CCN1CC[C@H]2c3c(cccc3C(N)=O)CC[C@H]21,23 nM,> 1000 nM,1.5,ED50 (Rattus norvegicus [8]): inactive; ED50 (Rattus norvegicus [9]): 2 µmol/kg; ED50 (Rattus norvegicus [10]): inactive; Locomotor activity (Rattus norvegicus [11]): 13
NC(=O)c1cccc2c1[C@@H]1CCN(CCCCl)[C@@H]1CC2,15 nM,> 1000 nM,,Metabolic stability (Rattus norvegicus [12]): 0.22
CCCCN1CC[C@H]2c3c(cccc3C(N)=O)CC[C@H]21,83 nM,> 1000 nM,0.3,
C=CCN1CC[C@H]2c3c(cccc3C(N)=O)CC[C@H]21,1.5 nM,> 1000 nM,1,ED50 (Rattus norvegicus [4]): 0.04 µmol/kg; Locomotor activity (Rattus norvegicus [13]): 215; ED50 (Rattus norvegicus [14]): inactive; ED50 (Rattus norvegicus [15]): inactive
CN1CC[C@H]2c3c(Br)cccc3CC[C@H]21,24 nM,41 nM,,
CC(C)CN1CC[C@H]2c3c(cccc3C(N)=O)CC[C@H]21,42 nM,> 1000 nM,0.23,
CCCN1CC[C@H]2c3c(cccc3C(=O)C(C)C)CC[C@H]21,1.2 nM,62 nM,0.8,ED50 (Rattus norvegicus [16]): inactive; ED50 (Rattus norvegicus [9]): 0.025 µmol/kg; ED50 (Rattus norvegicus [17]): inactive; Locomotor activity (Rattus norvegicus [18]): 450
NC(=O)c1cccc2c1[C@@H]1CCN(CCCF)[C@@H]1CC2,3.9 nM,> 1000 nM,0.68,
FCCCN1CC[C@H]2c3c(Br)cccc3CC[C@H]21,4.7 nM,47 nM,,
ClCCCN1CC[C@H]2c3c(Br)cccc3CC[C@H]21,12 nM,73 nM,,
Brc1cccc2c1[C@@H]1CCN(CC3CC3)[C@@H]1CC2,4.7 nM,119 nM,,
C#CCN1CC[C@H]2c3c(cccc3C(N)=O)CC[C@H]21,48 nM,> 1000 nM,0.37,
CCN1CC[C@H]2c3c(Br)cccc3CC[C@H]21,11 nM,34 nM,,
CCCN1CC[C@H]2c3c(cccc3C(=O)NCc3ccccc3)CC[C@H]21,22 nM,> 1000 nM,0.16,ED50 (Rattus norvegicus [4]): 7 µmol/kg; ED50 (Rattus norvegicus [5]): inactive; ED50 (Rattus norvegicus [6]): inactive; Locomotor activity (Rattus norvegicus [11]): 41
CC(C)=CCN1CC[C@H]2c3c(cccc3C(N)=O)CC[C@H]21,271 nM,> 1000 nM,,Metabolic stability (Rattus norvegicus [19]): 0
C=CCN1CC[C@H]2c3c(Br)cccc3CC[C@H]21,1 nM,3.2 nM,,
NC(=O)c1cccc2c1[C@@H]1CCN(CC3CC3)[C@@H]1CC2,8.3 nM,> 1000 nM,0.5,Locomotor activity (Rattus norvegicus [3]): 32; ED50 (Rattus norvegicus [4]): 1 µmol/kg; ED50 (Rattus norvegicus [5]): inactive; ED50 (Rattus norvegicus [6]): inactive
CC(C)=CCN1CC[C@H]2c3c(Br)cccc3CC[C@H]21,266 nM,18 nM,,Metabolic stability (Rattus norvegicus [12]): 0.21

# From ChEMBL document CHEMBL1128248, “C-9 and N-substituted analogs of cis-(3aR)-(-)-2,3,3a,4,5,9b-hexahydro-3- propyl-1H-benz[e]indole-9-carboxamide: 5-HT1A receptor agonists with various degrees of metabolic stability” (J Med Chem, 1995)
